Consider 35 compounds from ChEMBL document CHEMBL1140721, “Development of potent purine-derived nitrile inhibitors of the trypanosomal protease TbcatB” (J Med Chem, 2008).

Assay [1] concerns the target T1, Cathepsin B-like cysteine protease (Trypanosoma brucei, UniProt Q6R7Z5).
T1 sequence (Q6R7Z5 whole entry): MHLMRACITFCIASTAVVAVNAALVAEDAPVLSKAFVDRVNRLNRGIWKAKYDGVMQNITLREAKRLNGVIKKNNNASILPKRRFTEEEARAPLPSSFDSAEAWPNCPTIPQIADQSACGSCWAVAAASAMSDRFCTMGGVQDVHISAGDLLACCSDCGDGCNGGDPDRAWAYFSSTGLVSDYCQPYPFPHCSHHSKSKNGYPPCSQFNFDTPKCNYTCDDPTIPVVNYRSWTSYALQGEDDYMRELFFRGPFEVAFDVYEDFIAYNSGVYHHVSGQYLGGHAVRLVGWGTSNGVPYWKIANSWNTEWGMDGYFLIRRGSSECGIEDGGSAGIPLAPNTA
Description: Inhibition of Trypanosoma brucei cathepsin B-like cysteine protease. Summed up: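 Recombinant TbcatB zymogen expressed in Pichia pastoris, purified by HIC and anion exchange, titrated with CA074; 35 nM final. Inhibitor preincubated 20 min at room temperature, then Z-Phe-Arg-AMC (10 µM final). Initial rate from fluorescence (ex 350/em 460 nm) over 10 min. Triplicate. Sigmoidal IC50 fit.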

A further assay deals with Trypanosoma brucei. The assay can be described thus: Antitrypanosomal activity against Trypanosoma brucei. It counts as functional, organism-based. Summed up:
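Culture-adapted bloodstream T. brucei grown in HMI-9 with pen/strep, 10% heat-inactivated FBS and 10% Serum Plus at 37 °C, 5% CO2, diluted to 1 × 10^4 cells/mL. Inhibitor added from DMSO, 48 h at 37 °C, then 1 h room-temperature equilibration. Cell Titer Glo luminescence read after 8 min. Quadruplicate. IC50 by curve fitting. Values shift up to 10-fold with FBS lot.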

For a further assay, the target named is Procathepsin L (Homo sapiens, UniProt P07711). Description: Inhibition of human liver cathepsin L. Summed up: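 Inhibitor preincubated 20 min at room temperature before Z-Phe-Arg-AMC (10 µM final). Initial rate from fluorescence (ex 350/em 460 nm) over 10 min. Quadruplicate. Sigmoidal IC50 fit.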
Procathepsin L, sequence (P07711 whole entry): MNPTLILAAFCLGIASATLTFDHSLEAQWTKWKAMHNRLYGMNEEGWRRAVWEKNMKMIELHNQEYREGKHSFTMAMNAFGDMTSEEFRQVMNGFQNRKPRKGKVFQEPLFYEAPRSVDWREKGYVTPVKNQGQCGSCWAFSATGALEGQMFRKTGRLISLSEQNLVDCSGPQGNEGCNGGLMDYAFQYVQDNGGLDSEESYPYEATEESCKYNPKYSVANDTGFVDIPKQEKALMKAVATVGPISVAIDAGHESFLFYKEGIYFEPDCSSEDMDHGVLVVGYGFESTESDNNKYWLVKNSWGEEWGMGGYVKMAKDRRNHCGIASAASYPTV
The target of a further assay is Cathepsin B (Homo sapiens, UniProt P07858). The assay can be described thus: Inhibition of human liver cathepsin B. A digest of the protocol: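 Human liver enzyme at 0.56 ng/mL final in sodium acetate pH 5.5 buffer with 4 mM DTT, 0.01% Triton X-100, 0.5 mM EDTA. 20 min room-temperature preincubation with inhibitor, then Z-Arg-Arg-AMC (10 µM final). Quadruplicate. Sigmoidal IC50 fit.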

Some results are limits rather than exact numbers.

A word on the IC50: it is the concentration that inhibits the measured activity by half. The EC50 is the concentration that produces a half-maximal response.

On to `N#Cc1nc(NCc2ccc(F)cc2)c2ncn(Cc3ccccc3)c2n1`, for which the IC50 in assay [1] is 3.3 µM; in the assay on Trypanosoma brucei, 0.9 µM; against Procathepsin L, 13.5 µM; against Cathepsin B, over 30 µM.
For the compound `Cc1ccc(CNc2nc(C#N)nc3c2ncn3Cc2ccccc2)cc1`, the IC50 was over 25 µM in assay [1], 12.9 µM against Procathepsin L and over 30 µM at Cathepsin B. In the assay with Trypanosoma brucei, this compound showed an EC50 of 0.56 µM.
As to `COc1ccc(Cn2cnc3c(NCc4ccc(Cl)cc4)nc(C#N)nc32)cc1`, the IC50 was 23 µM in assay [1], 0.27 µM in the assay with Trypanosoma brucei, over 30 µM against Procathepsin L and over 30 µM against Cathepsin B.
With `N#Cc1nc(NCc2ccc(F)cc2)c2ncn(CCCCO)c2n1`, the IC50 in assay [1] is 18 µM; with Trypanosoma brucei, 0.8 µM; at Procathepsin L, 6.68 µM; at Cathepsin B, over 30 µM.
With `N#Cc1nc(NCc2ccccc2)c2ncn(Cc3cccc(C(F)(F)F)c3)c2n1`, the IC50 in assay [1] was 2.8 µM; in the assay on Trypanosoma brucei, 0.26 µM; on Procathepsin L, over 30 µM; at Cathepsin B, over 30 µM.
Consider `N#Cc1nc(NCc2ccc(Cl)cc2)c2ncn(CCCO)c2n1`, for which the half-maximal inhibitory concentration (IC50) in assay [1] was 0.57 µM; in the assay with Trypanosoma brucei, 0.31 µM; at Procathepsin L, 0.61 µM.
Turning to `N#Cc1nc(NCCc2ccccc2)c2ncn(Cc3cccnc3)c2n1`, the IC50 in assay [1] was 10 µM; in the assay with Trypanosoma brucei, 4.4 µM; at Procathepsin L it was 17.1 µM; against Cathepsin B it was over 30 µM.
For `N#Cc1nc(NCCc2ccccc2)c2ncn(Cc3ccccc3)c2n1`, in that order: over 25 µM, 2.4 µM, over 30 µM and over 30 µM.
For the compound `CCC(C)CNc1nc(C#N)nc2c1ncn2C1CCCC1` (configuration not stated), the concentration for half-maximal inhibition (IC50) is 14 µM in assay [1], 1.1 µM in the assay with Trypanosoma brucei, 2.38 µM against Procathepsin L and over 30 µM on Cathepsin B.
Take `N#Cc1nc(NCc2ccc(Cl)c(Cl)c2)c2ncn(CCCO)c2n1`: the IC50 is 0.27 µM in assay [1], 0.11 µM in the assay on Trypanosoma brucei and 0.3 µM against Procathepsin L.
With `N#Cc1nc(NCc2ccc(Cl)c(Cl)c2)c2ncn(CC(O)CO)c2n1` (configuration not stated), the concentration for half-maximal inhibition (IC50) in assay [1] was 1.2 µM; in the assay on Trypanosoma brucei it was 0.45 µM; against Procathepsin L, 0.42 µM; at Cathepsin B it was over 30 µM.
Take `COCCCn1cnc2c(NCc3ccc(Cl)c(Cl)c3)nc(C#N)nc21`: the IC50 is 2.5 µM in assay [1], 0.15 µM with Trypanosoma brucei, 0.78 µM against Procathepsin L and over 30 µM on Cathepsin B.
Take `COC(CCn1cnc2c(NCc3ccc(Cl)c(Cl)c3)nc(C#N)nc21)OC`: the IC50 in assay [1] was 3.4 µM; with Trypanosoma brucei, 0.22 µM; against Procathepsin L it was 0.5 µM; on Cathepsin B it was over 30 µM.
As to `CCCCn1cnc2c(NCc3ccc(Br)cc3)nc(C#N)nc21`, the half-maximal inhibitory concentration (IC50) in assay [1] was 8.4 µM; in the assay on Trypanosoma brucei, 0.54 µM; on Procathepsin L it was 9.62 µM; at Cathepsin B, over 30 µM.
`N#Cc1nc(NCc2ccc(Br)cc2)c2ncn(CCCc3ccccc3)c2n1`: the IC50 in assay [1] was over 25 µM; with Trypanosoma brucei, 0.42 µM; against Procathepsin L, over 30 µM; at Cathepsin B it was over 30 µM.
In the case of `CCCCn1cnc2c(NCc3ccc(Cl)c(Cl)c3)nc(C#N)nc21`, the concentration for half-maximal inhibition (IC50) in assay [1] was 4.1 µM; in the assay on Trypanosoma brucei, 0.18 µM; against Procathepsin L, 1.82 µM; on Cathepsin B it was over 30 µM.
On to `COc1ccc(CNc2nc(C#N)nc3c2ncn3Cc2ccccc2)cc1`, for which the results for the concentration for half-maximal inhibition (IC50) (in assay [1]; at Procathepsin L; at Cathepsin B) were 4.5 µM, 8.05 µM and over 30 µM, respectively. In addition, in the assay with Trypanosoma brucei, the EC50 turned out to be 1 µM.
Consider `Cc1ccc(CNc2nc(C#N)nc3c2ncn3CCCO)cc1`, for which the IC50 amounted to 4.2 µM in assay [1], 1.17 µM against Procathepsin L and 7.69 µM against Cathepsin B. Besides, a half-maximal response in the assay with Trypanosoma brucei (EC50) required 0.9 µM.
With `N#Cc1nc(NCc2ccc(Cl)cc2)c2ncn(Cc3cccnc3)c2n1`, the 50% inhibitory concentration (IC50) in assay [1] is over 25 µM; in the assay with Trypanosoma brucei it was 0.5 µM; on Procathepsin L, over 30 µM; at Cathepsin B, over 30 µM.
Take `N#Cc1nc(NCc2ccc(Cl)cc2)c2ncn(CCCCO)c2n1`: the IC50 is 4.8 µM in assay [1], 0.6 µM in the assay with Trypanosoma brucei and 4.15 µM against Procathepsin L.
In the case of `CCCCn1cnc2c(NCCc3ccccc3)nc(C#N)nc21`, the 50% inhibitory concentration (IC50) in assay [1] is 16 µM; in the assay on Trypanosoma brucei it was 1.5 µM; at Procathepsin L it was 17.1 µM; on Cathepsin B it was over 30 µM.
`COc1ccc(Cn2cnc3c(NCc4ccccc4)nc(C#N)nc32)cc1`: the half-maximal inhibitory concentration (IC50) is 11 µM in assay [1], 26.9 µM on Procathepsin L and over 30 µM at Cathepsin B. In addition, in the assay on Trypanosoma brucei, a half-maximal response (EC50) required 0.4 µM.
As for `CCCCn1cnc2c(NCc3ccc(F)cc3)nc(C#N)nc21`, the IC50 was 7.1 µM in assay [1], 0.7 µM with Trypanosoma brucei, 6.84 µM at Procathepsin L and over 30 µM against Cathepsin B.
On to `CCCCn1cnc2c(NCc3ccc(OC)cc3)nc(C#N)nc21`, for which the results for the half-inhibitory concentration (IC50) (in assay [1]; on Procathepsin L; at Cathepsin B) were 6 µM, 2.28 µM and over 30 µM, respectively. In the assay on Trypanosoma brucei, this compound had an EC50 of 0.39 µM.
For `CCCCn1cnc2c(NCc3ccc(C)cc3)nc(C#N)nc21`, in that order: over 25 µM, 5.86 µM, over 30 µM and 0.55 µM.
For `N#Cc1nc(NCc2ccccc2)c2ncn(CCCO)c2n1`, the IC50 worked out at 12 µM in assay [1] and 2.27 µM against Procathepsin L. In the assay with Trypanosoma brucei, the EC50 worked out at 2.9 µM.
`N#Cc1nc(NCc2ccc(Cl)cc2)c2ncn(Cc3cccc(C(F)(F)F)c3)c2n1`: the IC50 is over 25 µM in assay [1], 0.34 µM with Trypanosoma brucei, over 30 µM on Procathepsin L and over 30 µM against Cathepsin B.
Turning to `N#Cc1nc(NCc2ccc(Cl)c(Cl)c2)c2ncn(CCCCCO)c2n1`, the IC50 is 0.93 µM in assay [1], 0.06 µM in the assay with Trypanosoma brucei, 0.8 µM at Procathepsin L and over 30 µM against Cathepsin B.
Regarding `COCOCCn1cnc2c(NCc3ccc(Cl)c(Cl)c3)nc(C#N)nc21`, the half-inhibitory concentration (IC50) in assay [1] is 0.8 µM; in the assay with Trypanosoma brucei, 0.32 µM; at Procathepsin L, 0.87 µM; at Cathepsin B it was over 30 µM.
For `N#Cc1nc(NCc2ccc(Cl)c(Cl)c2)c2ncn(CCO)c2n1`, in that order: 1.4 µM, 0.6 µM, 0.3 µM and over 30 µM.
`N#Cc1nc(NCc2ccc(Cl)c(Cl)c2)c2ncn(Cc3ccccc3)c2n1`: the half-inhibitory concentration (IC50) is 15 µM in assay [1], 14.9 µM at Procathepsin L and over 30 µM at Cathepsin B. This compound also came in with a concentration for a half-maximal effect (EC50) in the assay with Trypanosoma brucei of 0.26 µM.
`N#Cc1nc(NCc2ccccc2)c2ncn(CC3CCCCO3)c2n1` (configuration not stated): the 50% inhibitory concentration (IC50) is 11 µM in assay [1], 10.8 µM on Procathepsin L and over 30 µM at Cathepsin B. Besides, the EC50 in the assay on Trypanosoma brucei was 0.24 µM.
Consider `N#Cc1nc(NCc2ccc(Br)cc2)c2ncn(Cc3ccccc3)c2n1`, for which the concentration for half-maximal inhibition (IC50) in assay [1] was over 25 µM; in the assay on Trypanosoma brucei, 1.1 µM; against Procathepsin L, 28.9 µM; against Cathepsin B, over 30 µM.
`N=C(N)c1ccc(/N=N/Nc2ccc(C(=N)N)cc2)cc1` [DIMINAZENE]: the IC50 was 0.02 µM in the assay on Trypanosoma brucei and over 30 µM against Cathepsin B.
Consider `Cc1ccc(C(=O)Nc2ccc(S(=O)(=O)O)c3cc(S(=O)(=O)O)cc(S(=O)(=O)O)c23)cc1NC(=O)c1cccc(NC(=O)Nc2cccc(C(=O)Nc3cc(C(=O)Nc4ccc(S(=O)(=O)O)c5cc(S(=O)(=O)O)cc(S(=O)(=O)O)c45)ccc3C)c2)c1` [SURAMIN], for which the IC50 with Trypanosoma brucei was 0.13 µM; against Cathepsin B, over 30 µM.
